Test results reported in ChEMBL document CHEMBL1138683 (J Med Chem, 2004).

Assays:
[1] = system: Mus musculus; assay: Anti convulsant activity administered intra peritoneally to mouse for subcutaneous metrazol test at 4 hr with dose of 300 mg/kg; 0/1= No of animals protected /No of animals tested; assay type: functional
[2] = system: Rattus norvegicus; assay: Anticonvulsant activity after oral administration of 30 mg/kg dose after 1 hr in rats; + means 25% of the animals protected; assay type: functional, organism-based; parameters: dose 30 mg/kg
In short: (§1)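 Oral dosing of rats at a single dose, compound dissolved or suspended in 0.5% methylcellulose. Protection in the MES or scMet test checked 15 min, 30 min, 1 h, 2 h and 4 h after dosing. Scored as 25/50/75/100% of animals protected (+ to ++++), – for none.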

[3] = system: Mus musculus; assay: Anti convulsant activity administered intra peritoneally to mouse at maximal electroshock test at 4 hr after the drug administered with dose of 300 mg/kg; 0/1= No of animals protected /No of animals tested; assay type: functional
[4] = system: Mus musculus; assay: Anti convulsant activity administered intra peritoneally to mouse at maximal electroshock test at 0.5 hr after the drug administered with dose of 300 mg/kg; 1/1= No of animals protected /No of animals tested; assay type: functional
[5] = Anti convulsant activity administered intra peritoneally to mouse for toxicity at 4 hr with dose of 30 mg/kg; 0/2= No of animals exhibiting toxicity /No of animals tested; assay type: organism-based; parameters: dose 30 mg/kg; settings: in vivo, ip
[6] = system: Mus musculus; assay: Anti convulsant activity administered intra peritoneally to mouse at maximal electroshock test at 0.5 h after the drug administered with dose of 30 mg/kg; 0/1= No of animals protected /No of animals tested; assay type: functional
[7] = system: Mus musculus; assay: Anti convulsant activity administered intra peritoneally to mouse at maximal electroshock test at 4 hr after the drug administered with dose of 30 mg/kg; 0/1= No of animals protected /No of animals tested; assay type: functional
[8] = system: Mus musculus; assay: Anti convulsant activity administered intra peritoneally to mouse for subcutaneous metrazol test at 4 hr after the drug administered with dose of 30 mg/kg; 0/1= No of animals protected /No of animals tested; assay type: functional; settings: route intraperitoneal
[9] = system: Rattus norvegicus; assay: Anticonvulsant activity after oral administration of 30 mg/kg dose after 15 min in rats; +means 25% of the animals protected; assay type: functional, organism-based; parameters: dose 30 mg/kg; in short: as §1
[10] = system: Mus musculus; assay: Anti convulsant activity administered intra peritoneally to mouse for subcutaneous metrazol test at 4 hr after the drug administered with dose of 100 mg/kg; 0/1= No of animals protected /No of animals tested; assay type: functional
[11] = Anti convulsant activity administered intra peritoneally to mouse for toxicity at 4 hr with dose of 100 mg/kg; 0/4= No of animals exhibiting toxicity /No of animals tested; assay type: organism-based; parameters: dose 100 mg/kg; settings: in vivo, ip
[12] = Anti convulsant activity administered intra peritoneally to mouse for toxicity at 0.5 hr with dose of 300 mg/kg; 3/4= No of animals exhibiting toxicity /No of animals tested; assay type: organism-based; parameters: dose 300 mg/kg; settings: in vivo, ip
[13] = system: Mus musculus; assay: Anti convulsant activity administered intra peritoneally to mouse at maximal electroshock test at 4 hr after the drug administered with dose of 100 mg/kg; 0/3= No of animals protected /No of animals tested; assay type: functional
[14] = system: Mus musculus; assay: Anti convulsant activity administered intra peritoneally to mouse for subcutaneous metrazol test at 0.5 hr with dose of 30 mg/kg; 0/1= No of animals protected /No of animals tested; assay type: functional
[15] = Anti convulsant activity administered intra peritoneally to mouse for toxicity at 4 hr with dose of 300 mg/kg; 0/2= No of animals exhibiting toxicity /No of animals tested; assay type: organism-based; parameters: dose 300 mg/kg; settings: in vivo, ip
[16] = system: Mus musculus; assay: Anti convulsant activity administered intra peritoneally to mouse at maximal electroshock test at 0.5 hr after the drug administered with dose of 100 mg/kg; 0/3= No of animals protected /No of animals tested; assay type: functional
[17] = system: Mus musculus; assay: Anti convulsant activity administered intra peritoneally to mouse for subcutaneous metrazol test at 0.5 h with dose of 300 mg/kg; 0/1= No of animals protected /No of animals tested; assay type: functional
[18] = Anti convulsant activity administered intra peritoneally to mouse for toxicity at 0.5 hr with dose of 100 mg/kg; 0/8= No of animals exhibiting toxicity /No of animals tested; assay type: organism-based; parameters: dose 100 mg/kg; settings: in vivo, ip
[19] = Anti convulsant activity administered intra peritoneally to mouse for toxicity at 0.5 hr with dose of 30 mg/kg; 0/4= No of animals exhibiting toxicity /No of animals tested; assay type: organism-based; parameters: dose 30 mg/kg; settings: in vivo, ip
[20] = system: Rattus norvegicus; assay: Anticonvulsant activity administered orally to rat at maximal electro shock test; the interval in parenthesis stands for 95% confidence interval; assay type: functional; settings: po
[21] = system: Rattus norvegicus; assay: Anticonvulsant activity administered orally to rat for the protective index of toxicity by maximal electroshock test; T D50/ED50; assay type: functional
[22] = system: Mus musculus; assay: Anticonvulsant activity administered intra peritoneally to mouse at subcutaneous metrazol test; assay type: functional; settings: sc
[23] = system: Mus musculus; assay: Anticonvulsant activity administered intra peritoneally to mouse for the protective index of toxicity by maximal electroshock test; T D50/ED50; assay type: functional
[24] = system: Mus musculus; assay: Anticonvulsant activity administered intra peritoneally to mouse for protective index of subcutaneous metrazol test; assay type: functional
[25] = Anticonvulsant activity administered orally to rat for toxicity; settings: in vivo, po
[26] = system: Rattus norvegicus; assay: Anticonvulsant activity administered orally to rat at subcutaneous metrazol test; assay type: functional
[27] = system: Mus musculus; assay: Anticonvulsant activity administered intra peritoneally to mouse at maximal electro shock test; the interval in parenthesis stands for 95% confidence interval; assay type: functional
[28] = system: Rattus norvegicus; assay: Anticonvulsant activity administered orally to rat for protective index of subcutaneous metrazol test; assay type: functional
[29] = system: Rattus norvegicus; assay: Anticonvulsant activity after oral administration of 100 mg/kg dose after 30 min in rats; ++ means 50% animals protected; assay type: functional, organism-based; parameters: dose 100 mg/kg; in short: as §1
[30] = system: Mus musculus; assay: Anti convulsant activity administered intra peritoneally to mouse for subcutaneous metrazol test at 0.5 hr with dose of 100 mg/kg; 0/1= No of animals protected /No of animals tested; assay type: functional
[31] = Toxicity after oral administration of 100 mg/kg dose in rats;++++ means 100% animals exhibited toxicity; assay type: organism-based; parameters: dose 100 mg/kg, route oral; settings: rat, in vivo
In short: (§2)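 Rats dosed orally with compound dissolved or suspended in 0.5% methylcellulose (0.04 mL per 10 g body weight). Anticonvulsant protection (MES or scMet) and toxicity scored at 15 min, 30 min, 1 h, 2 h and 4 h after dosing. Graded in steps of 25% of animals protected or showing toxicity.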

[32] = system: Mus musculus; assay: Anti convulsant activity administered intra peritoneally to mouse at maximal electroshock test at 0.5 hr after the drug administered with dose of 100 mg/kg; 2/3= No of animals protected /No of animals tested; assay type: functional
[33] = Anti convulsant activity administered intra peritoneally to mouse for toxicity at 4 hr with dose of 100 mg/kg; 3/4= No of animals exhibiting toxicity /No of animals tested; assay type: organism-based; parameters: dose 100 mg/kg; settings: in vivo, ip
[34] = Anti convulsant activity administered intra peritoneally to mouse for toxicity at 4 hr with dose of 300 mg/kg; 2/2= No of animals exhibiting toxicity /No of animals tested; assay type: organism-based; parameters: dose 300 mg/kg; settings: in vivo, ip
[35] = system: Rattus norvegicus; assay: Anticonvulsant activity after oral administration of 30 mg/kg dose after 15 min in rats; + means 25% of the animal protected; assay type: functional, organism-based; parameters: dose 30 mg/kg; in short: as §1
[36] = system: Mus musculus; assay: Anti convulsant activity administered intra peritoneally to mouse at maximal electroshock test at 4 hr after the drug administered with dose of 100 mg/kg; 3/3= No of animals protected /No of animals tested; assay type: functional
[37] = system: Rattus norvegicus; assay: Anticonvulsant activity after oral administration of 30 mg/kg dose after 1 hr in rats;+ means 25% animals protected; assay type: functional, organism-based; parameters: dose 30 mg/kg; in short: as §1
[38] = system: Rattus norvegicus; assay: Anticonvulsant activity after oral administration of 30 mg/kg dose after 2 hr in rats; +means 25% of the animal is protected; assay type: functional, organism-based; parameters: dose 30 mg/kg; in short: as §1
[39] = system: Rattus norvegicus; assay: Anticonvulsant activity after oral administration of 100 mg/kg dose after 2 hr in rats; ++means 50% of the animals protected; assay type: functional, organism-based; parameters: dose 100 mg/kg; in short: as §1
[40] = system: Mus musculus; assay: Anti convulsant activity administered intra peritoneally to mouse at maximal electroshock test at 4 hr after the drug administered with dose of 300 mg/kg; 1/1= No of animals protected /No of animals tested; assay type: functional
[41] = Anti convulsant activity administered intra peritoneally to mouse for subcutaneous metrazol test at 4 hr with dose of 300 mg/kg; 4/4= No of animals protected /No of animals tested; assay type: ADME, organism-based; parameters: dose 300 mg/kg
[42] = Anti convulsant activity administered intra peritoneally to mouse for toxicity at 0.5 hr with dose of 300 mg/kg; 1/4= No of animals exhibiting toxicity /No of animals tested; assay type: organism-based; parameters: dose 300 mg/kg; settings: in vivo, ip
[43] = system: Mus musculus; assay: Anti convulsant activity administered intra peritoneally to mouse at maximal electroshock test at 0.5 h after the drug administered with dose of 300 mg/kg; 0/1= No of animals protected /No of animals tested; assay type: functional
[44] = system: Rattus norvegicus; assay: Anticonvulsant activity administered orally to rat for the protective index of toxicity by maximal electroshock test; TD50/ED50; assay type: functional
[45] = Anticonvulsant activity administered intra peritoneally to mouse for toxicity; settings: in vivo, ip
[46] = Toxicity after oral administration of 50 mg/kg dose in rats; ++ means 50% of the animals exhibiting toxicity; assay type: organism-based; parameters: dose 50 mg/kg, route oral; settings: rat, in vivo; in short: as §2
[47] = system: Rattus norvegicus; assay: Anticonvulsant activity after oral administration of 30 mg/kg dose after 4 hr in rats; - means 25% of the animal protected; assay type: functional, organism-based; parameters: dose 30 mg/kg
[48] = system: Rattus norvegicus; assay: Anticonvulsant activity after oral administration of 223 mg/kg dose after 1 hr in rats; ++++ means 100% of the animals protected; assay type: functional, organism-based; parameters: dose 223 mg/kg; in short: as §1
[49] = Anti convulsant activity administered intra peritoneally to mouse for toxicity at 0.5 hr with dose of 300 mg/kg; 4/4= No of animals exhibiting toxicity /No of animals tested; assay type: organism-based; parameters: dose 300 mg/kg; settings: in vivo, ip

| Structure (SMILES) | Activity [1] | Activity [3] | Activity [4] | Toxicity [5] | Activity [6] | Activity [7] | Activity [8] | Activity [10] | Toxicity [11] | Activity [13] | Activity [14] | Toxicity [15] | Activity [16] | Activity [17] | Toxicity [18] | Toxicity [19] | Ratio [23] | Activity [24] | Activity [28] | Activity [30] | further results |
| --- | --- | --- | --- | --- | --- | --- | --- | --- | --- | --- | --- | --- | --- | --- | --- | --- | --- | --- | --- | --- | --- |
| CC(O)CNC(=O)C1C(C)(C)C1(C)C (stereo not given) | 0 | 0 | 1 | 0 | 0 | 0 | 0 | 0 | 0 | 0 | 0 | 0 | 0 | 0 | 0 | 0 |  |  |  |  | Activity [2]: 25% of the animals protected; Activity [9]: 25% of the animals protected; Toxicity [12]: 3 |
| CC1(C)C(C(=O)NCC(N)=O)C1(C)C |  |  |  |  |  |  |  |  |  |  |  |  |  |  |  |  | 1.5 | 2.3 | -2 |  | ED50 [20]: 82 mg/kg; Activity [21]: >6.1; ED50 [22]: 115 mg/kg; TD50 [25]: > 500 mg/kg; ED50 [26]: > 250 mg/kg; ED50 [27]: 173 mg/kg |
| CC1(C)C(C(=O)NC(N)=S)C1(C)C | 0 |  | 1 | 0 | 0 | 0 | 0 | 0 |  |  | 0 |  |  | 0 | 0 | 0 |  |  |  | 0 | Activity [29]: 25% animals protected; Toxicity [31]: 100% animals exhibited toxicity; Activity [32]: 2; Toxicity [33]: 3; Toxicity [34]: 2; Activity [35]: 25% animals protected; Activity [36]: 3; Activity [37]: 25% animals protected; Activity [38]: 25% animals protected; Anticonvulsant Activity [39]: 50% of the animals protected; Activity [40]: 1; Toxicity [41]: 4 |
| CC1(C)C(C(=O)NO)C1(C)C | 0 | 0 |  | 0 | 0 | 0 | 0 | 0 | 0 | 0 | 0 | 0 | 0 | 0 | 0 | 0 |  |  |  |  | Toxicity [42]: 1; Activity [43]: 0 |
| CNC(=O)C1C(C)(C)C1(C)C |  |  |  |  |  |  |  |  |  |  |  |  |  |  |  |  | 1.6 | 3.9 | 3.6 |  | Ratio [44]: 2; TD50 [45]: 153 mg/kg |
| CCNC(=O)C1C(C)(C)C1(C)C | 0 |  | 1 | 0 | 0 | 0 | 0 | 0 | 0 | 0 | 0 |  | 0 | 1 | 0 | 0 |  |  |  | 0 | Toxicity [46]: 50% of the animals exhibiting toxicity; Activity [47]: 100% of the animals protected; Activity [48]: 100% of the animals protected; Toxicity [34]: 2; Activity [40]: 1; Toxicity [49]: 4 |
